Assay results: ChEMBL document CHEMBL1151764, “Search for inhibitors of bacterial and human protein kinases among derivatives of diazepines[1,4] annelated with maleimide and indole cycles” (J Med Chem, 2008)
Each block holds one compound with its values, some of them ahead of it.

Experiments:
Streptomyces lividans [1] = experiment: Inhibition of aph8 positive Streptomyces lividans at 1200 uM after 20 hrs by paper disk method; format: functional; conditions: read-out: IZ
Outline: (§1)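 Test culture was Streptomyces lividans carrying plasmid pSU23 with the aphVIII gene, whose kanamycin-inactivating activity depends on Ser/Thr kinase phosphorylation. Paper disks (7 mm) held kanamycin (5 µg/disk) plus test compound at subtoxic amounts, about half the minimal growth-inhibitory dose. Disks went on plates of log-phase cells at 28 °C for 20 h. Read-out was lysis zone diameter.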

Streptomyces coelicolor [2] = experiment: Inhibition of aph8-induced kanamycin phosphorylation in Streptomyces coelicolor cell lysate assessed as [32Pi] incorporation into kanamycin at 10 uM by microplate scintillation counter relative to control; design: scale not given: the % may be the effect or the level left
Streptomyces coelicolor [3] = experiment: Inhibition of Ca(2+))/phosphatidylserine/diacylglycerol-dependent aph8 phosphorylation in Streptomyces coelicolor cell lysate assessed as [32Pi] incorporation into aph8 at 500 nM by microplate scintillation counter relative to control; design: scale not given: the % may be the effect or the level left
Outline: (§2)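 Radiometric in vitro assay of actinobacterial protein kinases. Kinases incubated under standard conditions with [γ-³²P]ATP and aphVIII as substrate, with or without modulators or inhibitors. Read-out was incorporation of the γ-phosphoryl residue into aphVIII.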

Streptomyces lividans [4] = experiment: Inhibition of aph8 positive Streptomyces lividans at 300 uM after 20 hrs by paper disk method; format: functional; conditions: read-out: IZ; outline: as §1
Streptomyces lividans [5] = experiment: Inhibition of aph8 positive Streptomyces lividans at 600 uM after 20 hrs by paper disk method; format: functional; conditions: read-out: IZ; outline: as §1
Streptomyces lividans [6] = experiment: Inhibition of aph8 positive Streptomyces lividans at 150 uM after 20 hrs by paper disk method; format: functional; conditions: read-out: IZ; outline: as §1
Streptomyces lividans [7] = experiment: Inhibition of aph8 positive Streptomyces lividans at 75 uM after 20 hrs by paper disk method; format: functional; conditions: read-out: IZ; outline: as §1
Streptomyces coelicolor [8] = experiment: Inhibition of Ca(2+)/Calmodulin-dependent aph8 phosphorylation in Streptomyces coelicolor cell lysate assessed as [32Pi] incorporation into aph8 at 500 nM by microplate scintillation counter relative to control; design: scale not given: the % may be the effect or the level left; outline: as §2
[9] = target: Cyclin-dependent kinase 2 (Homo sapiens, UniProt P24941); experiment: Inhibition of human CDK2/CycA
Streptomyces lividans [10] = experiment: Inhibition of aph8 positive Streptomyces lividans at 50 uM after 20 hrs by paper disk method; format: functional; conditions: read-out: IZ; outline: as §1
Streptomyces lividans [11] = experiment: Inhibition of aph8 positive Streptomyces lividans at 25 uM after 20 hrs by paper disk method; format: functional; conditions: read-out: IZ; outline: as §1
Streptomyces lividans [12] = experiment: Inhibition of aph8 positive Streptomyces lividans at 100 uM after 20 hrs by paper disk method; format: functional; conditions: read-out: IZ; outline: as §1
Streptomyces lividans [13] = experiment: Inhibition of aph8 positive Streptomyces lividans at 5 uM after 20 hrs by paper disk method; format: functional; conditions: read-out: IZ; outline: as §1
Streptomyces lividans [14] = experiment: Inhibition of aph8 positive Streptomyces lividans at 10 uM after 20 hrs by paper disk method; format: functional; conditions: read-out: IZ; outline: as §1
[15] = target: Cyclin-dependent kinase 4/cyclin D1 (Homo sapiens, UniProt P11802); experiment: Inhibition of human CDK4/CycD1; format: protein-complex assay
Chain of Cyclin-dependent kinase 4/cyclin D1 (P11802 whole entry): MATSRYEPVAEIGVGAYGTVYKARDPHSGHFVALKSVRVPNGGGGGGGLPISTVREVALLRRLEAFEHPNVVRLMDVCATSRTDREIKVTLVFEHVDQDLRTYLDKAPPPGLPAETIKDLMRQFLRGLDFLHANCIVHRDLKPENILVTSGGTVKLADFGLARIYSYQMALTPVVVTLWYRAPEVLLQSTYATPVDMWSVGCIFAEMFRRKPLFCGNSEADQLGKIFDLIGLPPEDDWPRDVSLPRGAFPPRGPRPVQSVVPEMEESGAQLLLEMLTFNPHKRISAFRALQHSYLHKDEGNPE
Chain of Cyclin-dependent kinase 4/cyclin D1 (P24385 whole entry, further chain): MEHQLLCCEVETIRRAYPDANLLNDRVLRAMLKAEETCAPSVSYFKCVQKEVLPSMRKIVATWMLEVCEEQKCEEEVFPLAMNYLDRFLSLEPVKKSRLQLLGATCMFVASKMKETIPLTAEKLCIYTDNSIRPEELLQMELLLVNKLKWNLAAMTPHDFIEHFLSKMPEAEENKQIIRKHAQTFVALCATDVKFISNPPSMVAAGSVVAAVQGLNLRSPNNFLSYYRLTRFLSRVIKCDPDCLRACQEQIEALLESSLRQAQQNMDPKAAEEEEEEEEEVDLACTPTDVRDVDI

[16] = target: Serine/threonine-protein kinase B-raf (Homo sapiens, UniProt P15056, V600E); experiment: Inhibition of human B-RAF-V600E mutant
Insulin receptor = Insulin receptor (Homo sapiens, UniProt P06213); experiment: Inhibition of human INSR
Chain of Insulin receptor (P06213 28-758 limits assumed): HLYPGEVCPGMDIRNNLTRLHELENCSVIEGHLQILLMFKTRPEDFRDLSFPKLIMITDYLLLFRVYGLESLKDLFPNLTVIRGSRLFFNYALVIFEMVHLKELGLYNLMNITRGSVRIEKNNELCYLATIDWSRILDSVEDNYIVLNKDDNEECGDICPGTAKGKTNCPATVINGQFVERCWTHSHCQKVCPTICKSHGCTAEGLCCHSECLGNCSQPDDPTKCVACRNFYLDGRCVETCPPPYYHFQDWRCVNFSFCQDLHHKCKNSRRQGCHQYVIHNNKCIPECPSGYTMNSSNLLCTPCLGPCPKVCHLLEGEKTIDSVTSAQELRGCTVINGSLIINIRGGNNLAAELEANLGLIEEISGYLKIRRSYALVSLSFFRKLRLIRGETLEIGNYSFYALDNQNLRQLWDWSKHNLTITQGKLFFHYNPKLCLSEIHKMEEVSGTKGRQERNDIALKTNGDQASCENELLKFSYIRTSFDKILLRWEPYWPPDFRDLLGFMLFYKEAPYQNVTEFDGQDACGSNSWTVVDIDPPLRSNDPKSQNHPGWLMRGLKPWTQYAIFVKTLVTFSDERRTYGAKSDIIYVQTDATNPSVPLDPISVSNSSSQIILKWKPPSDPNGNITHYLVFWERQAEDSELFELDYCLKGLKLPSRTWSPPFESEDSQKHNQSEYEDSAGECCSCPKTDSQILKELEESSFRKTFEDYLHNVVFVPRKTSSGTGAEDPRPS
Chain of Insulin receptor (P06213 763-1382 limits assumed): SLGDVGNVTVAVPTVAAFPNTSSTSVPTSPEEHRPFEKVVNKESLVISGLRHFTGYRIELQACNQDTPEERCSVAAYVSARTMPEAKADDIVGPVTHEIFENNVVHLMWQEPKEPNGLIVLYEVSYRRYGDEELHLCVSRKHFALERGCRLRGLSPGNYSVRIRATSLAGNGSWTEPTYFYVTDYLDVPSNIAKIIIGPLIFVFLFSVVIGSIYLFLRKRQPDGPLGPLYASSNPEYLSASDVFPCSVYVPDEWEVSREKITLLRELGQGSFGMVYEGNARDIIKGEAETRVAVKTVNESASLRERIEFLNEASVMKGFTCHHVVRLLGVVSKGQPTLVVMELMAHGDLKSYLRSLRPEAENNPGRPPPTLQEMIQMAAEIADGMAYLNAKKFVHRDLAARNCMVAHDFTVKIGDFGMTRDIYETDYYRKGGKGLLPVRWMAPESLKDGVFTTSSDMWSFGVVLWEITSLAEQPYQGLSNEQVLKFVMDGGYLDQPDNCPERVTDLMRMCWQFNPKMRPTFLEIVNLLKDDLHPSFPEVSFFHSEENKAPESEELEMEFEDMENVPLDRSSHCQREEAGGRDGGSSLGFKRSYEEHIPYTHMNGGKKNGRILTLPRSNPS

[17] = target: Hepatocyte growth factor receptor (Homo sapiens, UniProt P08581); experiment: Inhibition of human MET
Angiopoietin-1 receptor = Angiopoietin-1 receptor (Homo sapiens, UniProt Q02763); experiment: Inhibition of human TIE2
Chain of Angiopoietin-1 receptor (Q02763 whole entry): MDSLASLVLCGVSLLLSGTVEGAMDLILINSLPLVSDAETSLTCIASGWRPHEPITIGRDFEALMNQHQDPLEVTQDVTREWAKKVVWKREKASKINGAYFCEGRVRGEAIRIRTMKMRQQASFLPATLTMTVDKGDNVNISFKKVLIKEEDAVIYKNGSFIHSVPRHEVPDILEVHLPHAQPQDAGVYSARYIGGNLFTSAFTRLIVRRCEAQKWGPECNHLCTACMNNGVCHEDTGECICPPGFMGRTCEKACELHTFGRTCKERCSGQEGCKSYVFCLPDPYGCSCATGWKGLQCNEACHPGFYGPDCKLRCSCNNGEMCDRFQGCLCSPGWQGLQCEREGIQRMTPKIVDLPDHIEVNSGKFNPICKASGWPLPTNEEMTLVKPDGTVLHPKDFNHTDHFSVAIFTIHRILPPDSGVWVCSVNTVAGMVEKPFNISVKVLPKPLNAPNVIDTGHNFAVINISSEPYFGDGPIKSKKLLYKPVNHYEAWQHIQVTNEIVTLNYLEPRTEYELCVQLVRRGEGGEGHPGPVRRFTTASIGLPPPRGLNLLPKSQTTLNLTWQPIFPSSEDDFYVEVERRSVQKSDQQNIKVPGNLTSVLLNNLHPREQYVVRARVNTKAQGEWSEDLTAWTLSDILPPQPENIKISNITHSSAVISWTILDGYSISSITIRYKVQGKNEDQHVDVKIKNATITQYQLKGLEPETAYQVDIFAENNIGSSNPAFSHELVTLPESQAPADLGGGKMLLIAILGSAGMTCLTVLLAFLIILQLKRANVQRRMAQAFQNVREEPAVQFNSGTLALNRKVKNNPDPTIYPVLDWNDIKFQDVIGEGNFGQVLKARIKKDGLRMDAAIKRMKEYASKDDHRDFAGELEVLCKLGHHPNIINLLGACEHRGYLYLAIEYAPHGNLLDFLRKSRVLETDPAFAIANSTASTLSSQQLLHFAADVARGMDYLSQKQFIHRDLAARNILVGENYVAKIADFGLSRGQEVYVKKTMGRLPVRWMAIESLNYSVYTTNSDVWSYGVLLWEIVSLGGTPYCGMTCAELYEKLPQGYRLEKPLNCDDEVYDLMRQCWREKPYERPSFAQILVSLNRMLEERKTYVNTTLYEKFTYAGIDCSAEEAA

[18] = target: Vascular endothelial growth factor receptor 3 (Homo sapiens, UniProt P35916); experiment: Inhibition of human VEGFR3
[19] = target: Insulin-like growth factor 1 receptor (Homo sapiens, UniProt P08069); experiment: Inhibition of human IGF1R
Chain of Insulin-like growth factor 1 receptor (P08069 31-736 limits assumed): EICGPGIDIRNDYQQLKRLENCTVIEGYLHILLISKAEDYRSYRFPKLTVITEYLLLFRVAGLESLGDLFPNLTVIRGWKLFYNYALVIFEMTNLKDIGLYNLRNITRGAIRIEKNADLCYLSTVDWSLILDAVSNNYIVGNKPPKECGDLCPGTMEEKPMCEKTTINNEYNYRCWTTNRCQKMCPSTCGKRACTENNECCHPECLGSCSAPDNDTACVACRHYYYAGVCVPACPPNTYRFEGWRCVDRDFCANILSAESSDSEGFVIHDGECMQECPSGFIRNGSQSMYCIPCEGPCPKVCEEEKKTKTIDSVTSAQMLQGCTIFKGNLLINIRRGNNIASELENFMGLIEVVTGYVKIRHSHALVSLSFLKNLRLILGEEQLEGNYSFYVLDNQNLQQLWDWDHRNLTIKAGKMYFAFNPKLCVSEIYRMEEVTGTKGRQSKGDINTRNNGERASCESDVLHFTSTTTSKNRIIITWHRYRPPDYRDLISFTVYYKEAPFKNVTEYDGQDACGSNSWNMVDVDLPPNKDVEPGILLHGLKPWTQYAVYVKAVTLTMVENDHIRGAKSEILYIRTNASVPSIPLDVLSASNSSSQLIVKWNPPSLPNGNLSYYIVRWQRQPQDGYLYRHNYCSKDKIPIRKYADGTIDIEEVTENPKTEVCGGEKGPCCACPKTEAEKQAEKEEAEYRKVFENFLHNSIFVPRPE
Chain of Insulin-like growth factor 1 receptor (P08069 741-1367 limits assumed): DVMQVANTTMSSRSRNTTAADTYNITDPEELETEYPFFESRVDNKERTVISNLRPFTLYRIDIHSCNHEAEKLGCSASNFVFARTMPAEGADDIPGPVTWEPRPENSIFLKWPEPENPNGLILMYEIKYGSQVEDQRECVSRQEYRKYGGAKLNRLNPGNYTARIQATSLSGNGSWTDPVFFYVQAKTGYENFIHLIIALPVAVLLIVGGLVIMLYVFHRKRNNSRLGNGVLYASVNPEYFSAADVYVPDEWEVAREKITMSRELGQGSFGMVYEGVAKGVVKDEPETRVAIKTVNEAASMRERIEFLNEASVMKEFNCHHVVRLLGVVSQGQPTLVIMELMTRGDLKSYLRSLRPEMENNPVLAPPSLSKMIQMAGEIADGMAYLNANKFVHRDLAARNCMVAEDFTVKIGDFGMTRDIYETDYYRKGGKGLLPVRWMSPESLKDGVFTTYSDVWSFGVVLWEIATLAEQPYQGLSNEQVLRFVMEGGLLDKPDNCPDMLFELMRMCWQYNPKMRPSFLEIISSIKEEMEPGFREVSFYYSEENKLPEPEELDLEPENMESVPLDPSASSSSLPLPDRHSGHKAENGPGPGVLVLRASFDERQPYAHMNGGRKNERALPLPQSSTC

[20] = target: Vascular endothelial growth factor receptor 2 (Homo sapiens, UniProt P35968); experiment: Inhibition of human VEGFR2
[21] = target: Epidermal growth factor receptor (Homo sapiens, UniProt P00533); experiment: Inhibition of human EGFR

SMILES: CCNC(=N)SCCCN1C(=O)C2=C(C1=O)n1ccc3cccc(c31)C1Cc3ccccc3N21 (stereo not given)
IC50 [9]: 6.8 µM

SMILES: CN1C(=O)C(c2c[nH]c3ccccc23)=C(c2c[nH]c3ccccc23)C1=O
Activity (Streptomyces coelicolor [2]): 89%
Activity (Streptomyces coelicolor [3]): 206%

SMILES: CNC(=N)SCCCN1C(=O)C2=C(C1=O)n1ccc3cccc(c31)C1Cc3ccccc3N21 (stereo not given)
IC50 [15]: 5.7 µM
IC50 [16]: 8 µM
IC50 (Insulin receptor): 5.1 µM
IC50 [17]: 6.7 µM
IC50 [9]: 5.3 µM

SMILES: N=C(Nc1ccccc1)SCCCN1C(=O)C2=C(C1=O)n1ccc3cccc(c31)C1Cc3ccccc3N21 (stereo not given)
IC50 (Angiopoietin-1 receptor): 8.9 µM
IC50 [15]: 7.9 µM
IC50 [18]: 9.6 µM
IC50 [19]: 2.3 µM
IC50 [9]: 5.1 µM
IC50 [20]: 4.3 µM
IC50 [21]: 9.5 µM

SMILES: O=C1C2=C(C(=O)N1CCCSC1=NCCN1)n1ccc3cccc(c31)C1Cc3ccccc3N21 (stereo not given)
IC50 [9]: 7.7 µM

The next lines start with results.

Activity (Streptomyces coelicolor [2]): 95%
Activity (Streptomyces coelicolor [3]): 152%
SMILES: CN(C)CCCn1cc(C2=C(c3c[nH]c4ccccc34)C(=O)NC2=O)c2ccccc21 [GF-109203]
zone of inhibition at 1200 µM (Streptomyces lividans [1]): 10 mm
zone of inhibition at 300 µM (Streptomyces lividans [4]): 7.5 mm
zone of inhibition at 600 µM (Streptomyces lividans [5]): 9 mm
zone of inhibition at 150 µM (Streptomyces lividans [6]): 0 mm
zone of inhibition at 75 µM (Streptomyces lividans [7]): 0 mm

Activity (Streptomyces coelicolor [8]): 352%
SMILES: COc1ccc(S(=O)(=O)Nc2ccccc2CN(C)C/C=C/c2ccc(Cl)cc2)cc1

Activity (Streptomyces coelicolor [2]): 92%
SMILES: CCN(CC)Cc1cn2c3c(cccc13)C1Cc3ccccc3N1C1=C2C(=O)NC1=O (stereo not given)
zone of inhibition at 50 µM (Streptomyces lividans [10]): 9 mm
zone of inhibition at 25 µM (Streptomyces lividans [11]): 7.5 mm
zone of inhibition at 100 µM (Streptomyces lividans [12]): 12 mm
zone of inhibition at 5 µM (Streptomyces lividans [13]): 0 mm
zone of inhibition at 10 µM (Streptomyces lividans [14]): 0 mm
